Activity calls are given as the source filed them. The rule behind the calls is not given here.
How the values were obtained:
[1] = target: T1, Corticotropin-releasing factor receptor 1 (Homo sapiens, UniProt P34998); experiment: Displacement of [125I]CRF from human CRF1 receptor expressed in CHO-K1 cells after 2 hrs by gamma counter; format: cell-based
T1 sequence (P34998 whole entry): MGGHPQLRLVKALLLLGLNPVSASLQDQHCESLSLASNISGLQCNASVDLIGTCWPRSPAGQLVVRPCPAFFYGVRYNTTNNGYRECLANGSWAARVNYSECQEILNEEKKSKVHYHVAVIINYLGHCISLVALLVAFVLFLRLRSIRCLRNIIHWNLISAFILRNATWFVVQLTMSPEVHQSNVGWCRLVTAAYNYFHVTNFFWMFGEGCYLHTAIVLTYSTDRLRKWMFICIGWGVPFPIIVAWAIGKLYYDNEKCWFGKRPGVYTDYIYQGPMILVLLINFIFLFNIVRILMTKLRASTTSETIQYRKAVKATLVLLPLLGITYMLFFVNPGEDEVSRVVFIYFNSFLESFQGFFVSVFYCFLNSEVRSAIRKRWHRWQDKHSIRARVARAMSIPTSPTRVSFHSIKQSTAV
Outline: (§1)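 Crude membranes came from CRF1-expressing CHO-K1 cells, homogenized in 50 mmol/l Tris–HCl with 10 mmol/l MgCl2, 2 mmol/l EDTA and aprotinin, then spun at 10,000 g. Membranes were incubated 2 h at room temperature with 0.5 nmol/l 125I human/rat CRF (added solution) and test compound (1–10000 nmol/l). Bound ligand was separated by centrifugation and washed with PBS/0.01% Triton X-100, then counted by γ-counter. Nonspecific binding was defined with 1 µmol/l unlabeled CRF. IC50 was taken from concentration–response curves.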

[2] = target: T1, Corticotropin-releasing factor receptor 1; experiment: Antagonist activity at human CRF1 receptor expressed in CHO-K1 cells assessed as CRF-stimulated cAMP accumulation by enzyme immunoassay; format: functional, cell-based; conditions: read-out: EC50 (the source's name)
Outline: (§2)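 CHO-K1 cells expressing CRF1 were seeded at 1 × 10^4 cells/well and incubated overnight, then washed twice with F-12. They were preincubated 10 min at 37 °C in F-12 containing 1 mmol/l IBMX. Test compound (1–10000 nmol/l) and 10 nmol/l CRF (final concentration not stated) were added, followed by 15 min at 37 °C. Cells were chilled and cAMP measured by enzyme immunoassay after blank subtraction. IC50 was taken from concentration–response curves.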

[3] = target: T2, Corticotropin-releasing factor receptor 1 (Rattus norvegicus, UniProt P35353); experiment: Displacement of [125I]CRF from rat CRF1 receptor expressed in CHO-K1 cells after 2 hrs by gamma counter; format: cell-based; conditions: in the assay text read “in brain membranes” for “expressed in CHO-K1 cells”; outline: as §1
T2 sequence (P35353 whole entry): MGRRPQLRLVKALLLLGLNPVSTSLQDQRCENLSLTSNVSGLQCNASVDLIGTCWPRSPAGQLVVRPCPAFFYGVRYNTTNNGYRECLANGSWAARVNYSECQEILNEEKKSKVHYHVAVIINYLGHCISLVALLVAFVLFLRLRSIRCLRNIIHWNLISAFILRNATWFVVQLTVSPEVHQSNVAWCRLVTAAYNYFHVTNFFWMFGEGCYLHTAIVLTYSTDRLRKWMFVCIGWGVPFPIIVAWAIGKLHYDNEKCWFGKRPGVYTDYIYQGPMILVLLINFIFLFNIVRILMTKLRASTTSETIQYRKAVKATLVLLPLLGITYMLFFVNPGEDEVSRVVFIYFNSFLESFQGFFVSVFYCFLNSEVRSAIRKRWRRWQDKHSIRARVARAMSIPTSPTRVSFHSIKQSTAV

[4] = target: T2, Corticotropin-releasing factor receptor 1; experiment: Antagonist activity at rat CRF1 receptor expressed in CHO-K1 cells assessed as CRF-stimulated cAMP accumulation by enzyme immunoassay; format: functional, cell-based; outline: as §2
[5] = system: Rattus norvegicus; experiment: Anxiolytic activity against swin-stress-induced anxiety-like behavior in po dosed Sprague-Dawley rat assessed as increase in time spent in open arms after 1 hr by plus-maze test; format: functional, organism-based
Outline: (§3)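 Male Sprague-Dawley rats (230–280 g) received oral vehicle (0.5% MC) or compound 1 h before testing. They were forced to swim 120 s in 22 ± 2 °C water (25 cm deep) and dried. Each rat was placed at the maze centre facing a closed arm and video-tracked for 5 min. Time in and entries into open arms were scored. Non-stressed controls were included. Data are mean ± S.E., with n=16 per group. Dunnett test versus vehicle.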

[6] = AUC (infinity) in rat at 1 mg/kg, iv; format: ADME, organism-based; parameters: time infinity, dose 1 mg/kg, route intravenous; conditions: plasma
Outline: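 Fasted male rats given a single 1 mg/kg intravenous dose in saline with 30% HP-β-CD (w/v). Heparinized jugular-vein blood was drawn pre-dose and at 2, 5, 15 and 30 min and 1, 2, 3, 4, 8, 24, 48 and 72 h. Plasma was separated by centrifugation and stored at -70 °C. AUC was derived from the plasma concentration–time course.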

[7] = AUC (infinity) in rat at 1 mg/kg, po; format: ADME, organism-based; parameters: time infinity, dose 1 mg/kg, route oral; conditions: plasma
Outline: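 Fasted male rats dosed orally once at 1 mg/kg in saline with 0.5% MC (w/v). Heparinized jugular-vein blood was taken at 1, 2, 4, 6, 8, 24, 48 and 72 h. Plasma was obtained by centrifugation and kept at -70 °C. AUC came from the plasma concentration–time profile.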

[8] = Tmax in rat at 1 mg/kg, po; format: ADME, organism-based; parameters: dose 1 mg/kg, route oral; conditions: in vivo
Outline: (§4)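 Fasted male rats received a single 1 mg/kg dose, either iv in saline with 30% HP-β-CD or po in saline with 0.5% MC (n = 4 each). Jugular blood was taken by heparinized syringe (iv: 2 min–72 h; po: 1–72 h) and spun to plasma stored at −70 °C. AUC, Cmax, Tmax, T1/2, Vss and CL were derived from plasma concentration–time courses. F = dose-normalized AUCpo/AUCiv × 100.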

[9] = Total clearance in rat at 1 mg/kg, iv; format: ADME, organism-based; parameters: dose 1 mg/kg, route intravenous; conditions: in vivo; outline: as §4
[10] = Half life in rat at 1 mg/kg, iv; format: ADME, organism-based; parameters: dose 1 mg/kg, route intravenous; conditions: in vivo; outline: as §4
[11] = Half life in rat at 1 mg/kg, po; format: ADME, organism-based; parameters: dose 1 mg/kg, route oral; conditions: in vivo; outline: as §4
[12] = Volume of distribution at steady state in rat at 1 mg/kg, iv; format: ADME, organism-based; parameters: dose 1 mg/kg, route intravenous; conditions: in vivo, read-out: Vdss; outline: as §4
[13] = Oral bioavailability in rat at 1 mg/kg; format: ADME, organism-based; conditions: in vivo; outline: as §4
[14] = system: Rattus norvegicus; experiment: Anxiolytic activity against swin-stress-induced anxiety-like behavior in Sprague-Dawley rat assessed as increase in time spent in open arms at 10 mg/kg, po after 1 hr by plus-maze test; format: functional, organism-based; parameters: dose 10 mg/kg; outline: as §3
[15] = Cmax in rat at 1 mg/kg, po; conditions: in vivo
[16] = system: Rattus norvegicus; experiment: Anxiolytic activity against swin-stress-induced anxiety-like behavior in Sprague-Dawley rat assessed as increase in time spent in open arms at 3 mg/kg, po after 1 hr by plus-maze test; format: functional, organism-based; parameters: dose 3 mg/kg; outline: as §3

Row | Structure (SMILES) | IC50 [1] | IC50 [2] | further results
1 | CCC(C)c1cc(C)n2nc(-c3ccc(N(C)C)nc3C)n(C)c(=O)c12 (centres undefined) | 81.2 nM | 36.5 nM | 
2 | COc1ccc(-c2nn3c(C)cc(C(C)C)c3c(=O)n2C)c(Cl)c1 | 8.7 nM | 7.4 nM | 
3 | CCC(CC)c1cc(C)n2nc(-c3ccc(OC)cc3Cl)[nH]c(=O)c12 | 14.3 nM | 4 nM | 
4 | COc1cc(C)c(-c2nn3c(C)cc(C(C)C)c3c(=O)n2C)c(C)c1 | 13.1 nM | 4.5 nM | 
5 | CCC(C)c1cc(C)n2nc(-c3c(C)cc(OC)cc3C)n(C)c(=O)c12 (centres undefined) | 4.2 nM | 3.5 nM | 
6 | CCC(CC)c1cc(C)n2nc(-c3cnc(N(C)C)cc3C)c(C)cc12 | 7.4 nM | 11.5 nM | 
7 | CCOc1ccc(-c2nn3c(C)cc(C(CC)CC)c3cc2C)c(CC)c1 | 13.4 nM | 6.9 nM | 
8 | CCC(CC)c1cc(C)n2nc(-c3ccc(OC)cc3Cl)n(C3CC3)c(=O)c12 | 5.9 nM | 1 nM | 
9 | CCC(CC)c1cc(C)n2nc(-c3ccc(OC)cc3Cl)n(CC)c(=O)c12 | 4.6 nM | 0.7 nM | 
10 | CCC(CC)c1cc(C)n2nc(-c3ccc(OC)cc3C)n(CC)c(=O)c12 | 9.7 nM | 1.2 nM | 
11 | CCC(CC)c1cc(C)n2nc(-c3ccc(OC)nc3C)n(C)c(=O)c12 | 3.8 nM | 1.1 nM | 
12 | CCc1cc(OC)c(OC)cc1-c1nn2c(C)cc(C(CC)CC)c2cc1C | 8.9 nM | 1.9 nM | 
13 | CCC(CC)c1cc(C)n2nc(-c3ccc(OC)cc3Cl)n(C)c(=O)c12 | 3.8 nM | 1.2 nM | 
14 | CCC(CC)c1cc(C)n2nc(-c3ccc(OC)cc3C)n(C3CC3)c(=O)c12 | 5.7 nM | 3.7 nM | 
15 | CCC(CC)c1cc(C)n2nc(-c3cc4c(cc3C)OCO4)c(C)cc12 | 18.3 nM | 2.5 nM | 
16 | CCC(CC)c1cc(C)n2nc(-c3ccc(OC)cc3Cl)n(CCO)c(=O)c12 | 4.4 nM | 3.5 nM | 
17 | CCC(CC)c1cc(C)n2nc(-c3ccc(OC)cc3C)n(CC3CC3)c(=O)c12 | 3.3 nM | 5 nM | 
18 | CCC(CC)c1cc(C)n2nc(-c3ccc(OC)cc3C)n(CCO)c(=O)c12 |  | 4.2 nM | 
19 | CCC(CC)c1cc(C)n2nc(-c3ccc(OC)cc3C)[nH]c(=O)c12 | 149 nM | 688 nM | 
20 | CCC(CC)c1cc(C)n2nc(-c3cc(C)c(C)cc3C)c(C)cc12 | 16.6 nM | 3.3 nM | 
21 | CCC(CC)c1nc(C)c2nc(-c3ccc(OC)cc3C)c(C)cn12 | 311 nM |  | 

Continued, in another order:

Row | IC50 [1] | IC50 [2] | Structure (SMILES) | further results
22 | 111 nM | 47.2 nM | CCC(CC)c1cc(C)n2nc(-c3ccc(OC)cc3C)n(CC(C)C)c(=O)c12 | 
23 | 11.6 nM | 1.8 nM | CCC(CC)c1cc(C)n2nc(-c3ccc(C)cc3C)c(C)cc12 | 
24 | 19.2 nM | 5.1 nM | CCC(CC)c1cc(C)n2nc(-c3ccc(OC)cc3C)n(C(C)C)c(=O)c12 | 
25 |  | 3.2 nM | CCC(CC)c1cc(C)n2nc(-c3cnc(OC(F)F)cc3C)n(C)c(=O)c12 | IC50 [3]: 8.4 nM; EC50 [4]: 2.6 nM; Activity [5]: Dose-dependent effect; AUC(0-inf) [6]: 518 ng·h/mL; AUC(0-inf) [7]: 70.2 ng·h/mL; Tmax [8]: 1 h; clearance [9]: 34.7 mL/min/kg; half-life [10]: 4.3 h; half-life [11]: 2.4 h; Vd [12]: 2.95 L/kg; bioavailability [13]: 13.5%; Activity [14]: Active; Cmax [15]: 21.5 ng/mL
26 | 2 nM | 0.6 nM | CCC(CC)c1cc(C)n2nc(-c3c(C)cc(OC)cc3C)n(C)c(=O)c12 | 
27 | 8.6 nM | 17.2 nM | CCC(CC)c1cc(C)n2nc(-c3cnc(OC)cc3C)n(C)c(=O)c12 | 
28 | 4.5 nM | 0.3 nM | CCC(CC)c1cc(C)n2nc(-c3ccc(OC(F)F)nc3C)n(C)c(=O)c12 | 
29 | 131 nM |  | Cc1nc(N(C)C)ccc1-c1nn2c(C)cc(C(C)C)c2c(=O)n1C | 
30 | 5 nM | 2.4 nM | CCC(C)c1cc(C)n2nc(-c3ccc(OC)cc3C)n(C)c(=O)c12 (centres undefined) | 
31 | 122 nM | 566 nM | CCC(CC)c1nc(C)n2nc(-c3ccc(OC)cc3C)c(C)cc12 | 
32 |  | 4.9 nM | CCC(CC)c1cc(C)n2nc(-c3ccc(OC)cc3C)c(C)cc12 | Activity [16]: Active
33 | 2.6 nM | 1.7 nM | CCC(CC)c1cc(C)n2nc(-c3ccc(OC)cc3C)n(C)c(=O)c12 | 
34 | 4.9 nM | 1.1 nM | CCC(C)c1cc(C)n2nc(-c3ccc(OC)cc3Cl)n(C)c(=O)c12 (centres undefined) | 
35 | 7.8 nM | 5.5 nM | CCC(CC)c1cc(C)n2nc(-c3ccc(N(C)C)nc3C)n(C)c(=O)c12 | 

From ChEMBL document CHEMBL1938359, “Pyrrolo[1,2-b]pyridazines, pyrrolo[2,1-f]triazin-4(3H)-ones, and related compounds as novel corticotropin-releasing factor 1 (CRF₁) receptor antagonists” (Bioorg Med Chem, 2012)
